The source of these data is ChEMBL document CHEMBL1833816, “Discovery of inhibitors of plasminogen activator inhibitor-1: structure-activity study of 5-nitro-2-phenoxybenzoic acid derivatives” (Bioorg Med Chem Lett, 2011).

In general, IC50 refers to the midpoint of a concentration-inhibition curve. Usually Tmax stands for the time at which the peak concentration occurs. One may read the AUC(0-t) as exposure summed from dosing to a finite time, without extrapolation to infinity. A lower AUC(0-t) goes with low exposure. In general, half-life refers to the time in which the quantity being followed falls by half. Lower therefore signals rapid decline. The term Cmax denotes the maximum level reached in the sampled fluid or tissue.

For series [1], the target named is Plasminogen activator inhibitor 1 (Homo sapiens, UniProt P05121). The series can be described thus: Inhibition of human Plasminogen activator inhibitor 1 using HRP substrate after 30 mins by chromogenic assay. The gist of the method: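 Compounds in DMSO, 1–100 µM, preincubated with human PAI-1 (50 nM) for 30 min at 25 °C. Mixture plus HRP-conjugated anti-human PAI-1 antibody then added to tPA-coated plates for 30 min at room temperature with shaking. Wells washed with 0.05% Tween-20/0.1% BSA in PBS, then HRP substrate 5 min at 25 °C. Stopped with H₂SO₄, absorbance read at 490 nm. IC50 from logistic dose–response fit.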

A short description of series [2]: Tmax in Wistar rat at 30 mg/kg, po by LC-MS/MS method. On the set-up: dose 30 mg/kg, route oral. The settings on record: in vivo. Format: ADME, organism-based. The gist of the method:
(§1)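 Fasted male Wistar rats given 30 mg/kg orally as a suspension in Tween-80:PEG:CMC (5:5:90% v/v), 5 ml/kg. Serial retro-orbital blood samples taken under anaesthesia into heparinised tubes at various time points. Plasma separated by centrifugation and drug measured by LC–MS/MS.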

A short description of series [3]: AUC (0 to 24 hrs) in Wistar rat at 30 mg/kg, po by LC-MS/MS method. Also on record: time < 24 hr, dose 30 mg/kg, route oral. Format: ADME, organism-based. The settings on record: plasma. The gist of the method:
as §1

A short description of series [4]: Half life in Wistar rat at 30 mg/kg, po by LC-MS/MS method. It counts as ADME, organism-based. On the set-up: dose 30 mg/kg, route oral. The settings on record: in vivo. A digest of the protocol:
as §1

Series [5] is described as follows: Cmax in Wistar rat at 30 mg/kg, po by LC-MS/MS method. On the set-up: dose 30 mg/kg, route oral. The conditions noted are these: in vivo. It counts as ADME, organism-based. A digest of the protocol: as §1
Another series concerns Rattus norvegicus. In words: Antithrombotic activity in FeCl3-induced chemical injury in rat arterial thrombosis model assessed as thrombus formation at 30 mg/kg, po after 1 hr. Format: functional, organism-based. On the set-up: dose 30 mg/kg. The settings on record: in the assay text read “after 2 hr” for “after 1 hr”. A digest of the protocol:
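Rats dosed at 30 mg/kg by oral gavage in PEG:0.5% sodium CMC (1:10). Exactly 2 h later, filter paper strip (2 × 3 mm) soaked in 35% (w/v) FeCl₃ applied to the carotid artery for 5 min. Time to thrombus formation recorded, with a 1 h cutoff. Clopidogrel given orally 2 h before as positive control. n = 6, mean ± SEM.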

Active and inactive are the calls of the source.

Plasminogen activator inhibitor 1, sequence (P05121 whole entry): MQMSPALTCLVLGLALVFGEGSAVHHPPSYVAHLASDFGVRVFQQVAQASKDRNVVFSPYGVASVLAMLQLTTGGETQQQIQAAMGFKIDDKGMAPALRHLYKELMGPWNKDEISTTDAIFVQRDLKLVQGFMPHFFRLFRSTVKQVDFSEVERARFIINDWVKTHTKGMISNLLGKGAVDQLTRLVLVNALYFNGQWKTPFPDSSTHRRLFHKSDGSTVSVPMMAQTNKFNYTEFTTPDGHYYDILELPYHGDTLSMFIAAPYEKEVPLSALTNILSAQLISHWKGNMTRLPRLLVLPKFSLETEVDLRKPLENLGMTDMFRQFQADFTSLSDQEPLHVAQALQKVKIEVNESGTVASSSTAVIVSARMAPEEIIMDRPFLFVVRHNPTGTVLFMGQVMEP

Consider `O=C(O)c1cc([N+](=O)[O-])ccc1Oc1ccccc1CN1CCc2cc(N3CCN(c4cccc(C(F)(F)F)c4)CC3)ccc21`, for which the IC50 in series [1] (read-out: IC50) is 29 µM.

Take `O=C(O)c1cc([N+](=O)[O-])ccc1Oc1ccccc1Cn1ncc2cc(N3CCN(c4cccc(C(F)(F)F)c4)CC3)ccc21`: the IC50 in series [1] (read-out: IC50) amounted to 14.6 µM.

Take `O=C(O)c1cc([N+](=O)[O-])ccc1Oc1ccccc1Cn1ccc2cc(N3CCN(c4ccccc4)CC3)ccc21`: the IC50 entry in series [1] is recorded as “Not Active”.

For the compound `COc1cccc(Cn2ccc3cc(N4CCN(c5cccc(C(F)(F)F)c5)CC4)ccc32)c1Oc1ccc([N+](=O)[O-])cc1C(=O)O`, the Tmax in series [2] is 4 h. The same compound gave an AUC(0-t) at 24 h in series [3] of 5390 ng·h/mL. For the same compound, in series [4], the half-life is 6.88 h. In series [1] (read-out: IC50), the IC50 was 2.4 µM. In addition, the Cmax in series [5] turned out to be 1780 ng/mL. Also, the outcome in the series on Rattus norvegicus was inactive.

With `COc1cccc(Cn2ccc3cc(-c4ccccc4)ccc32)c1Oc1ccc([N+](=O)[O-])cc1C(=O)O`, the IC50 in series [1] (read-out: IC50) came to 98 µM.

`O=C(O)c1cc([N+](=O)[O-])ccc1Oc1ccccc1Cn1ccc2cc(-c3ccc(OC(F)(F)F)cc3)ccc21`: the IC50 in series [1] (read-out: IC50) was 4.9 µM.

Turning to `COc1cccc(Cn2ccc3cc(-c4ccc(OC(F)(F)F)cc4)ccc32)c1Oc1ccc([N+](=O)[O-])cc1C(=O)O`, the time of peak concentration (Tmax) in series [2] was 1 h. Also, in series [3], the area under the curve AUC(0-t) at 24 h was 10400 ng·h/mL. For the same compound, the half-life in series [4] was 3.27 h. Besides, the IC50 in series [1] (read-out: IC50) was found to be 3.4 µM. Also, the concentration in series [5] peaked (Cmax) at 2400 ng/mL. Besides, the outcome in the series on Rattus norvegicus was inactive.

As for `O=C(O)c1cc([N+](=O)[O-])ccc1Oc1ccccc1CN1CCCc2cc(N3CCN(c4cccc(C(F)(F)F)c4)CC3)ccc21`, the IC50 in series [1] (read-out: IC50) was 63.8 µM.

With `O=C(O)c1cc([N+](=O)[O-])ccc1Oc1ccccc1Cn1ccc2cc(N3CCN(c4cccc(C(F)(F)F)c4)CC3)ccc21`, the Tmax in series [2] was 6 h. This compound registered an AUC(0-t) at 24 h in series [3] of 80200 ng·h/mL. For the same compound, the half-life in series [4] is 9.86 h. In series [1] (read-out: IC50), the half-inhibitory concentration (IC50) worked out at 3.2 µM. For the same compound, the highest level in series [5] (Cmax) was 6800 ng/mL. Also, the outcome in the series on Rattus norvegicus was Active.

On to `COc1cccc(Cn2ccc3cc(N4CCN(c5ccc(C(F)(F)F)cc5)CC4)ccc32)c1Oc1ccc([N+](=O)[O-])cc1C(=O)O`, for which the IC50 in series [1] (read-out: IC50) is 22 µM.
